The values below come from ChEMBL document CHEMBL1641579, “Synthesis and biological evaluation of 7-substituted-1-(3-bromophenylamino)isoquinoline-4-carbonitriles as inhibitors of myosin light chain kinase and epidermal growth factor receptor” (Bioorg Med Chem, 2011).

The test system of assay [1] is NCI-H2228. Put plainly: Growth inhibition of human NCI-H2228 cells assessed as ATP level after 96 hrs by CellTiter-Glo assay. The class given is functional. To be noted: NCI-H2228, 96 h. (Cellular ATP, detected with luciferase, serves as a proxy for viable cell number.)
Assay [2] relates to NCI-H1395. As to the kind of experiment: Growth inhibition of human NCI-H1395 cells assessed as ATP level after 96 hrs by CellTiter-Glo assay. To be noted: NCI-H1395, 96 h. Format: functional. The procedure, abridged:
(§1)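 NSCLC lines maintained as in earlier work and authenticated by mutational analysis and SNP arrays. Cells were plated in 384-well format and allowed 24 h before compound addition as 10 threefold serial dilutions (DMSO stocks). After 96 h, viability was read as cellular ATP by CellTiter-Glo. GI50 was fitted with an R package.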

The nature of assay [3]: Growth inhibition of human NCI-H2172 cells assessed as ATP level after 96 hrs by CellTiter-Glo assay. Format: functional. As to conditions: NCI-H2172, 96 h.
The nature of assay [4]: Growth inhibition of human HCC515 cells assessed as ATP level after 96 hrs by CellTiter-Glo assay. Format: functional. To be noted: HCC515, 96 h. The procedure, abridged: as §1
The subject of assay [5] is NCI-H1650. As to the kind of experiment: Growth inhibition of human NCI-H1650 cells assessed as ATP level after 96 hrs by CellTiter-Glo assay. Format: functional. To be noted: NCI-H1650, 96 h. The essentials: as §1
A short description of assay [6]: Growth inhibition of human HCC1359 cells assessed as ATP level after 96 hrs by CellTiter-Glo assay. Format: functional. The procedure, abridged: as §1
Assay [7] is described as follows: Growth inhibition of human HCC4006 cells assessed as ATP level after 96 hrs by CellTiter-Glo assay. The class given is functional. As to conditions: HCC4006, 96 h. The essentials:
as §1

Assay [8] has as its system NCI-H2052. Put plainly: Growth inhibition of human NCI-H2052 cells assessed as ATP level after 96 hrs by CellTiter-Glo assay. Format: functional. To be noted: NCI-H2052, 96 h.
The test system of assay [9] is A-427. As to the kind of experiment: Growth inhibition of human A427 cells assessed as ATP level after 96 hrs by CellTiter-Glo assay. The class given is functional. To be noted: A-427, 96 h. The essentials: as §1
Assay [10] has as its system NCI-H2087. Put plainly: Growth inhibition of human NCI-H2087 cells assessed as ATP level after 96 hrs by CellTiter-Glo assay. Format: functional. To be noted: NCI-H2087, 96 h.
Assay [11] is described as follows: Growth inhibition of human NCI-H3122 cells assessed as ATP level after 96 hrs by CellTiter-Glo assay. The class given is functional. To be noted: NCI-H3122, 96 h.
Assay [12] is described as follows: Growth inhibition of human HCC1171 cells assessed as ATP level after 96 hrs by CellTiter-Glo assay. The class given is functional. To be noted: HCC1171, 96 h. The essentials:
as §1

Assay [13] can be described thus: Growth inhibition of human NCI-H2110 cells assessed as ATP level after 96 hrs by CellTiter-Glo assay. The class given is functional. To be noted: NCI-H2110, 96 h.
Assay [14] can be described thus: Growth inhibition of human HCC2429 cells assessed as ATP level after 96 hrs by CellTiter-Glo assay. The class given is functional. To be noted: HCC2429, 96 h. The essentials: as §1
For assay [15], the system named is NCI-H647. As to the kind of experiment: Growth inhibition of human NCI-H647 cells assessed as ATP level after 96 hrs by CellTiter-Glo assay. Format: functional. To be noted: NCI-H647, 96 h.
Assay [16] can be described thus: Growth inhibition of human NCI-H1781 cells assessed as ATP level after 96 hrs by CellTiter-Glo assay. The class given is functional. As to conditions: NCI-H1781, 96 h. The essentials: as §1
The subject of assay [17] is NCI-H1355. Put plainly: Growth inhibition of human NCI-H1355 cells assessed as ATP level after 96 hrs by CellTiter-Glo assay. Format: functional. To be noted: NCI-H1355, 96 h. The essentials:
as §1

Assay [18] can be described thus: Growth inhibition of human H3255 cells assessed as ATP level after 96 hrs by CellTiter-Glo assay. The class given is functional. As to conditions: NCI-H3255, 96 h. The essentials:
as §1

A short description of assay [19]: Growth inhibition of human HCC1833 cells assessed as ATP level after 96 hrs by CellTiter-Glo assay. The class given is functional. The procedure, abridged: as §1
In assay [20] the test system is LCLC-97TM1. As to the kind of experiment: Growth inhibition of human LCLC97TM1 cells assessed as ATP level after 96 hrs by CellTiter-Glo assay. Format: functional. To be noted: LCLC-97TM1, 96 h. The procedure, abridged:
as §1

The nature of assay [21]: Growth inhibition of human NCI-H1568 cells assessed as ATP level after 96 hrs by CellTiter-Glo assay. Format: functional. As to conditions: NCI-H1568, 96 h. The procedure, abridged:
as §1

Assay [22] concerns NCI-H1792. Put plainly: Growth inhibition of human NCI-H1792 cells assessed as ATP level after 96 hrs by CellTiter-Glo assay. Format: functional. To be noted: NCI-H1792, 96 h. The essentials: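 NSCLC lines maintained as previously described, authenticated by mutational analysis and SNP arrays. Cells seeded and incubated 24 h, then given compound (DMSO stocks) as 10 threefold serial dilutions. Viability read after 96 h as cellular ATP content (CellTiter-Glo). GI50 derived by curve fitting of half-maximal inhibition.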

Assay [23] can be described thus: Growth inhibition of human HCC461 cells assessed as ATP level after 96 hrs by CellTiter-Glo assay. Format: functional. To be noted: HCC461, 96 h. The essentials:
as §1

The nature of assay [24]: Growth inhibition of human HCC364 cells assessed as ATP level after 96 hrs by CellTiter-Glo assay. The class given is functional. As to conditions: HCC364, 96 h. The procedure, abridged:
as §1

Assay [25] concerns NCI-H520. Put plainly: Growth inhibition of human NCI-H520 cells assessed as ATP level after 96 hrs by CellTiter-Glo assay. Format: functional. To be noted: NCI-H520, 96 h.
The nature of assay [26]: Growth inhibition of human HCC193 cells assessed as ATP level after 96 hrs by CellTiter-Glo assay. Format: functional. To be noted: HCC193, 96 h. The essentials:
as §1

In assay [27] the test system is SK-LU-1. Put plainly: Growth inhibition of human SKLU1 cells assessed as ATP level after 96 hrs by CellTiter-Glo assay. Format: functional. To be noted: SK-LU-1, 96 h.
In assay [28] the test system is NCI-H661. Put plainly: Growth inhibition of human NCI-H661 cells assessed as ATP level after 96 hrs by CellTiter-Glo assay. The class given is functional. As to conditions: NCI-H661, 96 h.
Assay [29] can be described thus: Growth inhibition of human HCC95 cells assessed as ATP level after 96 hrs by CellTiter-Glo assay. The class given is functional. As to conditions: HCC95, 96 h. The procedure, abridged:
as §1

The subject of assay [30] is NCI-H1666. As to the kind of experiment: Growth inhibition of human NCI-H1666 cells assessed as ATP level after 96 hrs by CellTiter-Glo assay. The class given is functional. As to conditions: NCI-H1666, 96 h. The essentials:
as §1

Assay [31] relates to NCI-H1648. Put plainly: Growth inhibition of human NCI-H1648 cells assessed as ATP level after 96 hrs by CellTiter-Glo assay. The class given is functional. As to conditions: NCI-H1648, 96 h. The procedure, abridged:
as §1

Assay [32] has as its system Calu-1. Put plainly: Growth inhibition of human Calu1 cells assessed as ATP level after 96 hrs by CellTiter-Glo assay. Format: functional. To be noted: Calu-1, 96 h. The essentials: as §1
Assay [33] deals with NCI-H1993. As to the kind of experiment: Growth inhibition of human NCI-H1993 cells assessed as ATP level after 96 hrs by CellTiter-Glo assay. As to conditions: NCI-H1993, 96 h. Format: functional.
In assay [34] the target is Myosin light chain kinase, smooth muscle (Homo sapiens, UniProt Q15746). As to the kind of experiment: Competitive inhibition of MLCK by Lineweaver-Burk plot analysis. The essentials: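 Double-reciprocal (1/V vs 1/[ATP]) kinetics using the HTRF phosphorylation read-out with Ca2+/calmodulin. Conditions: 375 nM STK1 peptide substrate, ATP at 80, 110 and 140 µM, inhibitor at 0, 1, 5 and 10 µM. Reaction velocities plotted to determine the mode of inhibition.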
Sequence of Myosin light chain kinase, smooth muscle (Q15746 whole entry): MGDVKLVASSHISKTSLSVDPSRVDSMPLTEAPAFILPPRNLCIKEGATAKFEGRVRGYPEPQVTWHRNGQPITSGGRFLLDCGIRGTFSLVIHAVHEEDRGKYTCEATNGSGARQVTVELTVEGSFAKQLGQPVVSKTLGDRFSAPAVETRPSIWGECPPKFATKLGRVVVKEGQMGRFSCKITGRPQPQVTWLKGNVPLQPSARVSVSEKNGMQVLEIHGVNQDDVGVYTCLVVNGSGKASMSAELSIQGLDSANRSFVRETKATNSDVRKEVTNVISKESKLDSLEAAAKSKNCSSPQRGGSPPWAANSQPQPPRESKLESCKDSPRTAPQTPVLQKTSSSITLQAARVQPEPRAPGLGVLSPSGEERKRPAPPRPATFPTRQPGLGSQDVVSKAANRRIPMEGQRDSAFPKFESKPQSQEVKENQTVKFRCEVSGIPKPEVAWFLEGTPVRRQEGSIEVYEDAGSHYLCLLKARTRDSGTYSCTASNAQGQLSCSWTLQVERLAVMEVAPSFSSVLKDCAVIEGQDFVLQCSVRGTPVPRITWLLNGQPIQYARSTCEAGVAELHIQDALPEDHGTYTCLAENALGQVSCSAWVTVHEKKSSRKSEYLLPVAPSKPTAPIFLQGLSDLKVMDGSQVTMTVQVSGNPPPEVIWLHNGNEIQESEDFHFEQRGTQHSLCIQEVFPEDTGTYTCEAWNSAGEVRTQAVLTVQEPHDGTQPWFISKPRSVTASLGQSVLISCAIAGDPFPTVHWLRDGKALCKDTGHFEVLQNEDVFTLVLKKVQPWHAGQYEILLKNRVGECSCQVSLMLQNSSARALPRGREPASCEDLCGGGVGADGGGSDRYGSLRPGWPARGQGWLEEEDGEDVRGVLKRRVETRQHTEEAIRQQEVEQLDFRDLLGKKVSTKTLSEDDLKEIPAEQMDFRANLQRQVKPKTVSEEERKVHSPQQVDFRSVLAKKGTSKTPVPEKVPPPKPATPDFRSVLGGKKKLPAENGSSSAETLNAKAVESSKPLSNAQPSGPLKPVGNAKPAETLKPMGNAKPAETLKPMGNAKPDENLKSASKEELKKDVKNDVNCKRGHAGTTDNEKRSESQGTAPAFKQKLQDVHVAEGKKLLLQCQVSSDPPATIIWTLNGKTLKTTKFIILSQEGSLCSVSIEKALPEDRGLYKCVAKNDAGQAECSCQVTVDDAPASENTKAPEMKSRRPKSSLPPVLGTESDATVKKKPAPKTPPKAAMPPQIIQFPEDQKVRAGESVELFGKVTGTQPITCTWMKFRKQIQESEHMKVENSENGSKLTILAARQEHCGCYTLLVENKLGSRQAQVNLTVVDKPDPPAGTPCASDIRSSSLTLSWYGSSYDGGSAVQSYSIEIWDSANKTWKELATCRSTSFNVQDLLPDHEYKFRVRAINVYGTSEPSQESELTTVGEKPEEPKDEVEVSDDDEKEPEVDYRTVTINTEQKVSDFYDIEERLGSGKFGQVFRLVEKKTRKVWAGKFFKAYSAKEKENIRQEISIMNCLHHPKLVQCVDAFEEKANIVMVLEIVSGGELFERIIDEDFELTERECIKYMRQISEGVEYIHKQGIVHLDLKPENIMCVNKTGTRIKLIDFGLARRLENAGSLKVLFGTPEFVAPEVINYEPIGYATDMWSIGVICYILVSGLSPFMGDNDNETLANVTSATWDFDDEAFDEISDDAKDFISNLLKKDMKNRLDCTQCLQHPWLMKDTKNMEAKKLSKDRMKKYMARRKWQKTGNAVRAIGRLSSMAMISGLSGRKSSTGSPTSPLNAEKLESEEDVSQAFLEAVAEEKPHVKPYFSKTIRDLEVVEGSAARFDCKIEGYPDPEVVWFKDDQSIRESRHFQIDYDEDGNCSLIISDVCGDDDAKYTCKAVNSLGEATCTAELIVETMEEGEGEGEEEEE

The structures appear in SMILES notation. Active and inactive are the calls of the source. The calls are words filed in the database; no cut-off is given here.

The GI50 is the concentration that inhibits growth by half. For the compound `CN(C)C/C=C/C(=O)Nc1ccc2c(C#N)cnc(Nc3cccc(Br)c3)c2c1`, the GI50 in assay [1] turned out to be 21.9 µM; in [2], 31.3 µM; in assay [3], 17.4 µM; in assay [4] it was 20.4 µM; in assay [5], 15.7 µM; in [6] it was 18.6 µM. Also, the GI50 stood at 13.3 µM in assay [7]; 21.6 µM in assay [8]; 15.8 µM in [9]; 17 µM in assay [10]; 16.6 µM in assay [11]; 17.4 µM in [12]. Moreover, the GI50 in [13] is 13.2 µM; in assay [14], 19.5 µM; in assay [15], 26.3 µM; in [16], 10.1 µM; in [17], 22.9 µM; in assay [18], 4.32 µM. Besides, the GI50 stood at 16.8 µM in assay [19]; 19.5 µM in [20]; 30.9 µM in assay [21]; 26.3 µM in assay [22]; 16 µM in assay [23]; 21.9 µM in assay [24]. The GI50 in assay [25] came to 16 µM; in [26], 15.3 µM; in assay [27] it was 16.6 µM; in assay [28], 14 µM; in [29] it was 13.3 µM; in [30], 28.8 µM. Also, the GI50 in assay [31] came to 21.1 µM; in [32], 19.7 µM; in assay [33] it was 12.9 µM.

On to `CN1CCN(CCC(=O)Nc2ccc3c(C#N)cnc(Nc4cccc(Br)c4)c3c2)CC1`, for which the inhibition entry in [34] was “Active”.
